One may read the AUC(0-t) as the area under the concentration-time curve up to a stated or last time point. A word on the Cmax: it is the maximum level reached in the sampled fluid or tissue. In general, IC50 refers to the midpoint of a concentration-inhibition curve. Read a low IC50 as greater potency in that assay.

One compound from ChEMBL document CHEMBL5338759, “N-Phenyl-1-(phenylsulfonyl)-1H-1,2,4-triazol-3-amine as a New Class of HIV-1 Non-nucleoside Reverse Transcriptase Inhibitor” (J Med Chem, 2023) can be followed below.

A short description of series [1]: Subacute toxicity in BALB/c mouse assessed as pathological change in kidney at 25 to 250 mg/kg, IG measured daily for 30 days by H and E staining based histological analysis. Conditions: in vivo, po, 720 h, dose 25-250 mg/kg, time 30 day. In kind it is organism-based. An outline of the steps:
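Male Balb/C mice (17 per group) received 25 or 250 mg/kg intragastrically in 1% starch gel once daily for 30 days, against starch gel controls. Internal organs were examined macroscopically after the study. Sections were paraffin-embedded and stained with hematoxylin and eosin.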

A short description of series [2]: AUC (0 to 24 hrs) in BALB/c mouse brain at 250 mg/kg, IG measured at 0.5 to 24 hrs by HPLC-MS analysis. Particulars: po. The arrangement: dose 250 mg/kg, time 0.5-24 hrs, route ig. It is filed as ADME, organism-based. An outline of the steps:
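Mice averaging 20 g (24 animals) were fasted 1 h before and 1 h after dosing. They received 250 mg/kg as 0.5 ml suspension in 1% CMC, 0.05% Tween 80 by intragastric intubation. Blood and brain were taken after decapitation at 0.5, 1, 2, 3, 5, 8 and 24 h (3 per time point). Plasma was frozen at -20°C and brain at -120 °C. Quantification was by UPLC-HRMS (ESI+, EIC m/z 476.0691) against plasma-matrix standards. Parameters were derived by noncompartmental analysis; LLOQ 5 ng/ml, with values below it set to 2.5.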

Series [3] is described as follows: Subacute toxicity in BALB/c mouse assessed as effect on heart weight at 25 to 250 mg/kg, IG measured daily for 30 days. In kind it is organism-based. Conditions: in vivo, po, 720 h, dose 25-250 mg/kg, time 30 day.
Series [4] is described as follows: Selectivity index, ratio of CC50 for cytotoxicity against human TZM-bl cells assessed as reduction in cell viability by MTS assay to EC50 for antiviral activity against HIV1 harboring A17 mutant infected in human TZM-bl cells. In kind it is toxicity, cell-based. Particulars: read-out: Ratio CC50/EC50.
The nature of series [5]: Subacute toxicity in BALB/c mouse assessed as effect on adrenal gland weight at 25 to 250 mg/kg, IG measured daily for 30 days. Particulars: in vivo, po, 720 h, dose 25-250 mg/kg, time 30 day. In kind it is organism-based.
A short description of series [6]: Cmax in BALB/c mouse plasma at 250 mg/kg, IG measured at 0.5 to 24 hrs by HPLC-MS analysis. In kind it is ADME, organism-based. Conditions: in vivo, po. Also on record: time lower 0.5 hrs, dose 250 mg/kg, time upper 24 hrs, route ig. An outline of the steps: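 Mice (~20 g; food withheld 1 h before and after dosing), single dose as 0.5 ml suspension in 1% CMC/0.05% Tween 80 by gavage. Three animals per time point (0.5–24 h). Heparinized plasma frozen at -20°C, quantified by UPLC-ESI(+)-QTOF-MS (EIC m/z 476.0691) against plasma-matrix standards. LLOQ 5 ng/ml, lower values set to 2.5 ng/ml. Noncompartmental analysis.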

A short description of series [7]: Selectivity ratio of IC50 for antiviral activity against wild type HIV1 IIIB infected in human TZM-bl cells to IC50 for antiviral activity against HIV1 harboring K103N mutant infected in human TZM-bl cells. It is filed as toxicity, cell-based. Particulars: human immunodeficiency virus 1. An outline of the steps: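 TZM-bl cells (2x10⁵/mL) with 15 µg/mL DEAE-dextran were infected with HIV-1 IIIB, A17 (K103N/Y181C) IIIB variant, or NL4-3-based NNRTI-resistant mutants. Compound was present at 0.05–500 nM (DMSO held constant, 0.005% or 0.05%) for 48 hr at 37°C, 5% CO₂.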

The nature of series [8]: Subacute toxicity in BALB/c mouse assessed as effect on thymus weight at 25 to 250 mg/kg, IG measured daily for 30 days. It is filed as organism-based. Particulars: in vivo, po, 720 h, dose 25-250 mg/kg, time 30 day.
A short description of series [9]: Subacute toxicity in BALB/c mouse assessed as body weight gain at 25 to 250 mg/kg, IG measured daily for 30 days. It is filed as organism-based. Particulars: in vivo, po, 720 h, dose 25-250 mg/kg, time 30 day. A digest of the protocol:
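Male Balb/C mice (17 per group, initial weight 20.9 ± 0.8 g) were dosed intragastrically once daily for 30 days at 25 or 250 mg/kg. Doses were given as 2.5 or 25 mg/ml suspensions in 1% starch gel at 0.2 ml per 20 g; controls received starch gel alone. Weight, coat, mucous membranes and excretion were recorded throughout.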

Series [10] concerns Human immunodeficiency virus 1. The experiment in a line: Antiviral activity against HIV1 harboring L100I/K103N double mutant infected in human TZM-bl cells. Particulars: Human immunodeficiency virus 1, TZM-bl. It is filed as functional, organism-based.

For the compound `N#C/C=C/c1ccc2c(S(=O)(=O)n3nc(Nc4ccc(C#N)c(Cl)c4)nc3N)cccc2c1`, the Activity entry in [1], in series [3], in series [5], in series [8] and in series [9] was “Non-Toxic” each time. For the same compound, the AUC(0-t) in series [2] amounted to 142 µg·h/mL. In addition, the selectivity ratio in series [4] stood at 1200. The same compound displayed a Cmax in [6] of 81.4 ng/mL. For the same compound, the “Ratio IC50” value in series [7] is given as 8.9. For the same compound, in series [10], half-maximal inhibition (IC50) required 1050 nM.
